# Experimental data: ChEMBL document CHEMBL1154207, “Protease inhibitors from a water bloom of the cyanobacterium Microcystis aeruginosa” (J Nat Prod, 2009)
# Experiments:
# [1] = Inhibition of trypsin after 30 mins preincubated for 5 mins before addition of substrate
# Procedure, shortened: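 Trypsin enzyme solution at 1 mg/mL in 50 mM Tris-HCl/100 mM NaCl/1 mM CaCl₂. Substrate solution was 2 mM N-benzoyl-D,L-arginine-p-nitroanilide in buffer. Test sample in ethanol was diluted with buffer and preincubated with enzyme in buffer for 5 min at 37 °C before substrate addition. Color was read at 405 nm immediately and after 30 min at 37 °C.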
# [2] = Inhibition of Chymotrypsin after 30 mins preincubated for 5 mins before addition of substrate
# Procedure, shortened: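 Chymotrypsin enzyme solution at 1 mg/mL in 50 mM Tris-HCl/100 mM NaCl/1 mM CaCl₂/1 mM HCl. Substrate solution was 2 mM […] in the same buffer. Samples were dissolved in ethanol and diluted in buffer. Enzyme, sample and buffer were preincubated 5 min at 37 °C, then substrate was added. Absorbance at 405 nm was read at once and after 30 min at 37 °C.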
Structure (SMILES),IC50 [1],IC50 [2]
CC[C@H](C)[C@@H]1NC(=O)[C@H](Cc2ccc(O)cc2)N(C)C(=O)[C@H]([C@@H](C)CC)N2C(=O)[C@H](CC[C@H]2O)NC(=O)[C@H](CCCNC(=N)N)NC(=O)[C@@H](NC(=O)[C@@H](COS(=O)(=O)O)OS(=O)(=O)O)[C@@H](C)OC1=O,2200 nM,> 100000 nM
CC[C@H](C)[C@@H]1NC(=O)[C@H](Cc2ccc(OC)c(Cl)c2)N(C)C(=O)[C@H]([C@@H](C)CC)N2C(=O)[C@H](CC[C@H]2O)NC(=O)[C@H](CCCNC(=N)N)NC(=O)[C@@H](NC(=O)[C@@H](COS(=O)(=O)O)OS(=O)(=O)O)[C@@H](C)OC1=O,1700 nM,> 100000 nM
CC[C@H](C)[C@@H]1NC(=O)[C@H](Cc2ccc(OC)c(Cl)c2)N(C)C(=O)[C@H]([C@@H](C)CC)N2C(=O)[C@H](CC[C@H]2O)NC(=O)[C@H](CCCNC(=N)N)NC(=O)[C@@H](NC(=O)[C@H](O)COS(=O)(=O)O)[C@@H](C)OC1=O,700 nM,18200 nM
CC[C@H](C)[C@H]1C(=O)N(C)[C@@H](Cc2ccc(O)c(Cl)c2)C(=O)N[C@@H](C(C)C)C(=O)O[C@H](C)[C@H](NC(=O)[C@@H](COS(=O)(=O)O)OS(=O)(=O)O)C(=O)N[C@@H](CCCNC(=N)N)C(=O)N[C@H]2CC[C@@H](O)N1C2=O,1200 nM,> 100000 nM
CC[C@H](C)[C@H]1C(=O)N(C)[C@@H](Cc2ccc(OC)c(Cl)c2)C(=O)N[C@@H](C(C)C)C(=O)O[C@H](C)[C@H](NC(=O)[C@H](O)CO)C(=O)N[C@@H](CCCNC(=N)N)C(=O)N[C@H]2CC[C@@H](O)N1C2=O,3500 nM,19600 nM
CC[C@H](C)[C@H]1C(=O)N(C)[C@@H](Cc2ccc(OC)c(Cl)c2)C(=O)N[C@@H](C(C)C)C(=O)O[C@H](C)[C@H](NC(=O)[C@H](O)CO)C(=O)N[C@@H](CCCNC(=N)N)C(=O)N[C@H]2CC[C@@H](OC)N1C2=O,1100 nM,2800 nM
